An excerpt weighted towards active compounds, which were near 6.4% of everything screened.
Jurkat tox 60K: cytotoxic compounds reducing Jurkat cell viability; 1.2% of 56,000 active; inhibition, % at 4 µM; Jurkat E6.1 viability, ATP luminescence, 48 h;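 active = inhibition above the mean inhibition of all tested compounds plus 3 SD, cut at about 28% in these data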
HUVEC prolif 384: inhibitors of human endothelial cell proliferation; HUVEC proliferation, CellTiter-Glo luminescence, 72 h; hits give low values; AID 648; viability, % at 10 µM (by protocol); 1.1% of 86,000 active;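 active = viability at or below 30%; inactive = viability above 30%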;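 also: 100% = median luminescence of DMSO-only cell control wells on each plate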
tolC growth inh: growth inhibitors of E. coli BW25113 tolC mutant. 2.2% of 65,000 active. OD615. growth inhibition, % at 10 µM (by protocol);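 active = growth inhibition at or above a cutoff equal to the mean over every tested compound plus 3 SD, cut at about 60% in these data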;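 also: growth measured after 20 h incubation at 37 °C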
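Material: E. coli BW25113 ΔtolC::kan, tolC deletion mutant strain. Measure: percent growth inhibition. Schedule: 37 °C, 20 h exposure. Doses: single-point testing at 10 µM. Signal: A615 absorbance measurement. Buffer or medium: kanamycin-containing LB broth (50 µg/mL).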
Fibroblast inh: blocks proliferation of human lung fibroblasts; 1.1% of 85,000 active; LL 47 human lung fibroblast viability, ATP luminescence; hits give low values; viability, % at 10 µM; AID 719;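 active = viability at or below 50% in the single dose screen; inactive = viability above 50%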;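 also: compound exposure lasted 72 h before the ATP readout; 100% = median luminescence of untreated cell-only wells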
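Material: human lung fibroblast line LL 47, low passage; Evaluation: viability percentage against median untreated-cell control; Buffer or medium: 15% FBS in IMEM; Incubation: 72 h compound exposure at 37 °C after overnight plating; Dosing: 0.1% DMSO in all compound wells; Measured by: CellTiter-Glo luminescence.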
H69AR inhibit: growth inhibitors of human H69AR lung tumor cells; H69AR lung tumor viability, ATP luminescence, 72 h; hits give low values; 6% of 85,000 active; viability, % at 10 µM; AID 598;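 active = viability at or below 40%; inactive = viability above 40%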;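 also: multidrug resistant small cell line overexpressing MRP-1 efflux transporter; 100% = mean luminescence of untreated control wells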
E coli WT exp: growth inhibitors of E. coli BW25113 wild type. OD600 absorbance. growth inhibition, % at 100 µM. 0.15% of 98,000 active. AID 710;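 active = growth inhibition above about 50% at one test dose, limit read from the data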;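 also: growth measured after 20 h incubation at 37 °C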
Active calls of the source: *; . = not tested or not shown.

SMILES	Jurkat tox 60K	HUVEC prolif 384	tolC growth inh	Fibroblast inh	H69AR inhibit	E coli WT exp
COc1ccc2[nH]c(=O)c(CN(C)C(=O)COc3ccccc3)cc2c1	-3	94	-6	109	85	1
CCN(CC)c1nc(C#N)cc(-c2ccc(OC)cc2)n1	41*	68	48	80	32*	3
Cc1cc(C)n(-c2nc(Nc3ccccc3C)nc(-n3nc(C)cc3C)n2)n1	.	74	.	23*	54	-8
COc1cccc(C(=O)Nc2ccc(-c3nnc(-c4ccco4)o3)cc2)c1	.	.	5	.	.	-7
Cc1ccc(-c2nnc(SCC(=O)Nc3ccc(S(=O)(=O)N4CCCCCC4)cc3)o2)cc1	3	37	6	81	8.8*	-5
C=CCNC(=S)N/N=C(\C)c1ccccn1	.	19*	.	9.2*	20*	45
COc1ccc2c(CC(=O)Nc3ccc(OC)c(NS(=O)(=O)c4ccc(F)cc4)c3)coc2c1	3	91	10	100	84	-2
Cc1ccc(NC(=O)c2ccccc2)s1	6	103	55	99	95	77*
Cc1nn(Cc2ccc(F)cc2)c(C)c1NC(=O)c1noc2c1CCCCC2	-1	101	29	100	97	2
Cc1c(O)ccc(-c2[nH]ncc2-c2nc3ccccc3s2)c1O	.	93	.	77	92	0
O=C(c1cc(C2CC2)nc2ccccc12)N1N=C(C(F)F)CC1(O)C(F)F (configuration not stated)	.	112	.	98	75	.
Cc1cc(C)c(S(=O)(=O)N(C)CC(=O)NC2CCCC2)c(C)c1	-9	100	-3	107	86	8
COc1cccc2c1OC1(C)CC2/C(=C(\C)O)C(=O)N1 (configuration not stated)	-8	.	-9	.	.	3
Brc1ccccc1-c1nnc2sc(-c3ccc4c(c3)OCCO4)nn12	16	72	13	87	17*	-4
Cc1nn(-c2ccccc2)c(C)c1C(=O)Nc1nnc(-c2ccco2)o1	33*	65	65*	76	43	3
COc1ccc(CNC(=O)C2CC(c3ccccc3[N+](=O)[O-])=NO2)cc1 (configuration not stated)	.	.	.	.	.	5
Oc1c(C(c2cccs2)N2CCN(c3cccc(Cl)c3)CC2)sc2ncnn12 (configuration not stated)	4	104	100*	95	84	3
CCN1C(=O)C(O)(CC(=O)c2ccccn2)c2ccccc21 (configuration not stated)	.	89	.	89	61	-1
Cc1ccc(SCCNS(=O)(=O)c2ccc3c(c2)OCCO3)cc1	0	96	74*	100	102	-27
CCOC(=O)CSc1nc2cc(OCC)ccc2cc1C#N	-5	63	2	102	31*	-4
Cc1ccc(-c2cc(-c3ccc(Cl)cc3)c(C#N)c(N)n2)o1	1	58	-13	71	7.1*	10
CCn1cc(C(=O)N2CCn3c(nc4ccccc43)C2)c(=O)c2ccc(C)nc21	-2	93	-7	97	96	1
C=CCn1c(N)c(C(=O)NCc2ccco2)sc1=S	0	97	-11	109	78	6
Oc1c(C(c2ccco2)N2CCN(C(c3ccccc3)c3ccccc3)CC2)sc2ncnn12 (configuration not stated)	5	88	64*	94	33*	-4
CC(C)=CCC/C(C)=C/CCC(C)NCCN1CCNCC1 (configuration not stated)	4	61	-4	14*	52	22
COc1cc(C(=O)Nc2nc(-c3cccs3)cs2)cc(OC)c1OC	-2	77	69*	85	14*	0
COc1ccc(-c2cc(C(F)(F)F)nc(SCC(=O)Nc3sc4c(c3C#N)CCC4)n2)cc1	.	.	.	.	.	1
